Records with an inconclusive call do not appear. Activity calls are given as the source filed them.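 The calls were made as follows, unless noted: active = RAM network inhibition above 8.4% in each of two replicates, 3 SD over the compound average; inconclusive = above 8.4% inhibition in only one replicate; inactive = 8.4% inhibition or less in each replicate.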
Key:
[1] = S. cerevisiae growth inhibition in permissive medium (OD615), pilot counter-assay for S. cerevisiae lifespan shortening project, permissive growth control (AID 705;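 active = growth inhibition above 25% in both replicates, a cutoff set 3 SD above the mean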); conditions: OD615, 24 h, at 10 µM, hits give high values
Procedure, shortened: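 assay system = Saccharomyces cerevisiae strain carrying genetically modified DeaD replicative-lifespan system | medium = SC raffinose/galactose permissive medium | dosing = 10 µM single dose, 0.25% DMSO | schedule = 24 h compound exposure at 30 °C after 4 h pre-growth | measured by = OD at 615 nm | read-out basis = growth inhibition from lowered OD615 after 24 h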

[2] = S. cerevisiae growth inhibition in restrictive medium, OD615, pilot screen, restrictive growth control, yeast lifespan reduction project (AID 706;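 active = growth inhibition above a set limit, 3 SD over mean compound inhibition, in both replicates, cut at about 43% in these data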;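 also: modified DeaD lifespan yeast strain shifted to restrictive glucose medium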); conditions: OD615, 48 h, at 10 µM, hits give high values
Procedure, shortened: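 Buffer or medium: CSMM-D glucose medium. Material: genetically modified Saccharomyces cerevisiae, DeaD replicative lifespan assay strain. Times: 48 h compound exposure at 30 °C. Measured by: optical density at 615 nm.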

[3] = doxorubicin toxicity protection in MRP-1 cells – H69AR cells, CellTiter-Glo, duplicate, MRP-1 activator project, pilot screen (AID 807;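 active = viability increase at or above a cutoff of the median across tested compounds plus 3 SD, cut at about 8.5% in these data, passing the limit was not always enough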;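 also: compound pretreatment 18-22 h then 72 h combined with doxorubicin; 0% = doxorubicin alone and 100% = vehicle without doxorubicin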); conditions: H69AR viability with doxorubicin, CellTiter-Glo luminescence; at 10 µM; hits give high values
[4] = viability of HCT116 without oncogenic beta-catenin – human colon tumor cells, pilot screen (AID 823;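 active = cell viability at or below a set limit in both duplicate runs, the limit being the all-compound median minus 4 SD, cut at about 23% in these data, passing the limit was not always enough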;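 also: 0% = wells killed by 20 µM Hyamine and 100% = untreated DMSO cell wells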); conditions: HCT116 beta-catenin knockout viability, CellTiter-Glo, 60 h; at 10 µM; hits give low values
[5] = viability of PTEN-null HCT116 cells – cell-based, HCT116 clonal line, CellTiter-Glo, pilot screen (AID 824;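 active = viability at or below 27.92% in each of two runs, the all-compound median minus 4 SD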;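 also: 0% = 20 µM Hyamine control and 100% = vehicle cell control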); conditions: HCT116 PTEN-deleted viability, 60 h, at 10 µM, hits give low values
[6] = RAM pathway blockade in budding yeast – dse1pr::URA3 reporter, 5-FOA selection, pilot screen (AID 869;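 active = inhibition over a set limit, the all-compound mean plus 3 SD, in both replicate runs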;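 also: 0% = DMSO wells with no growth and 100% = 10 µM 1-NA-PP1 with full growth; RAM network block rescues cells from 5-FOA so hits raise OD615 growth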); conditions: S. cerevisiae dse1pr::URA3 5-FOA growth, OD615, 2 d; at 10 µM; hits give high values; strain carries analog-sensitive mutant Cbk1 kinase
[7] = RAM signaling pathway blockade in yeast – S. cerevisiae, Pdr1DBD-CYC8 efflux-inhibited sensitized strain, primary screen (AID 1298);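 also: 0% = DMSO untreated cells without growth and 100% = 10 µM 1-NA-PP1 full growth; higher means more yeast growth rescued from 5-FOA killing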; conditions: S. cerevisiae cbk1-as DSE1-URA3 strain, 5-FOA growth OD615, 2 d; at 50 µM; hits give high values

CCOC(=O)Cc1csc(NC(=O)COc2ccc(N(C)S(=O)(=O)c3cccs3)cc2)n1
inactive: growth inhibition [1] -7.54% | growth inhibition [2] -11.7% | viability increase [3] -1.76% | viability [4] 71% | viability [5] 80.3% | inhibition [6] 0.12% | RAM network inhibition [7] 1.7%

Cc1[nH]n2c(=O)c3c(nc2c1-c1ccc(Cl)cc1)CCC3
inactive: growth inhibition [1] -14.1% | growth inhibition [2] -8.77% | viability increase [3] -2.32% | inhibition [6] 1.88% | RAM network inhibition [7] 6.65%
active: viability [4] 22.5% | viability [5] 26.8%

COC(=O)CSc1nc2ccccc2o1
inactive: growth inhibition [1] -7.46% | growth inhibition [2] -18.7% | viability increase [3] -1.43% | viability [4] 97.8% | viability [5] 96.3% | inhibition [6] 1.3% | RAM network inhibition [7] 1.45%

Cc1c(NC(=O)c2ccc3c(c2)OCO3)c(=O)n(-c2ccccc2)n1C
inactive: growth inhibition [1] -8.08% | growth inhibition [2] -23.4% | viability increase [3] -0.33% | viability [4] 104% | viability [5] 101% | inhibition [6] 0.345% | RAM network inhibition [7] 2.71%

CCOC(=O)Cn1c(=O)oc2cc(S(=O)(=O)NCC3CCCO3)ccc21 (stereo not drawn)
inactive: growth inhibition [1] -10.1% | growth inhibition [2] -10.7% | viability increase [3] -1.7% | viability [4] 99.8% | viability [5] 103% | inhibition [6] 0.325% | RAM network inhibition [7] 2.41%

Brc1ccc(OCCOCCN2CCOCC2)cc1
inactive: growth inhibition [1] -13.4% | growth inhibition [2] -8.66% | viability increase [3] 2.95% | viability [4] 91.7% | viability [5] 93% | inhibition [6] 0.12% | RAM network inhibition [7] 1.24%

CCOc1ccc(C(C)NC(=O)CCC(=O)O)cc1 (stereo not drawn)
inactive: growth inhibition [1] -4.12% | growth inhibition [2] -1.54% | viability increase [3] -1.24% | viability [4] 93.4% | viability [5] 89% | inhibition [6] 1.27% | RAM network inhibition [7] 0.68%

Cc1cccc(Cn2c(CN3CCN(Cc4ccccc4)CC3)nc3c2c(=O)[nH]c(=O)n3C)c1
inactive: growth inhibition [1] -14.3% | growth inhibition [2] -14.1% | viability increase [3] -3.25% | viability [4] 50.4% | viability [5] 48.6% | inhibition [6] 2.25% | RAM network inhibition [7] 1.88%

COc1ccc(CCC(C(O)C(F)(F)F)S(=O)c2ccccc2)cc1 (stereo not drawn)
inactive: growth inhibition [1] -4.67% | growth inhibition [2] -15.5% | viability increase [3] -0.87% | viability [4] 95.4% | viability [5] 101% | inhibition [6] 0.54% | RAM network inhibition [7] 7.13%

COc1ccc(OC)c2sc(NC(=O)C3CC3)nc12
inactive: growth inhibition [1] 1.08% | growth inhibition [2] 5.55% | viability increase [3] -3.24% | viability [4] 99.7% | viability [5] 90.3% | inhibition [6] 1.25% | RAM network inhibition [7] 6.06%

COc1cccc(C(=O)Nc2ccc3nc(N4CCN(c5ncccn5)CC4)cc(C)c3c2)c1OC
inactive: growth inhibition [1] 12% | growth inhibition [2] -8.24% | viability increase [3] -5.36% | inhibition [6] 0.73% | RAM network inhibition [7] 4.05%
active: viability [4] 9.73% | viability [5] 12.8%

Cc1ccc(N2CCN(S(=O)(=O)c3ccc(F)cc3)CC2)c(C)c1
inactive: growth inhibition [1] -0.375% | growth inhibition [2] -15.2% | viability increase [3] -1.12% | viability [4] 66.6% | viability [5] 60.9% | inhibition [6] -0.44% | RAM network inhibition [7] 7.03%

COCCn1c(CN2CC(C)CC(C)C2)nc2c1c(=O)n(C)c(=O)n2C (stereo not drawn)
inactive: growth inhibition [1] 8.93% | growth inhibition [2] 9.36% | viability increase [3] 0.07% | viability [4] 90.4% | viability [5] 98.5% | inhibition [6] -0.14% | RAM network inhibition [7] -0.26%

Cc1ccc(/C(O)=C2\C(=O)C(=O)N(CCN(C)C)C2c2ccccc2F)cc1 (stereo not drawn)
inactive: growth inhibition [1] -10.5% | growth inhibition [2] -5.25% | viability increase [3] -2.92% | viability [4] 88.3% | viability [5] 87.1% | inhibition [6] -0.9% | RAM network inhibition [7] -1.02%
